Columns and labels:
HCT-116 = assay: Cytotoxicity against human HCT-116 cells assessed as inhibition of cell growth measured after 72 hrs by CellTiter-Glo reagent based luminescence assay; assay type: functional; conditions: HCT-116, 72 h
Procedure, shortened: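 Cells (HCT-116 in McCoy's 5A; U87-MG in DMEM 4.5 g/L glucose; all with 10% serum, 1% glutamine, 37 °C, 5% CO2) seeded at 3 × 10³/well, treated after 24 h with 10 final concentrations by serial dilution; vehicle controls. After 72 h, CellTiter-Glo luminescence; IC50 from four- or five-parameter logistic fit, triplicate, mean of three experiments.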

[1] = Drug metabolism in rat liver microsomes assessed as O-demethylated metabolite formation measured after 96 hrs by ESI-HRMS assay; assay type: ADME, Microsome
Procedure, shortened: (§1)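 Rat or human liver microsomes at 1 mg/mL final protein in 10 mM buffer, pH 7.4, prewarmed to 37 °C with an NADPH-generating system (0.6 mM NADP, 6.4 mM glucose-6-phosphate, 2 U/mL G6P dehydrogenase). Substrate 100 μM final; shaken at 37 °C. Triplicate aliquots taken at 0–96 h (up to 144 h), ethyl acetate quench with internal standard, then HPLC-MS/MS (positive ESI, m/z 150–450, CID).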

[2] = Inhibition of porcine brain tubulin polymerization incubated for 30 mins followed by cooling on ice for 10 mins and measured by UV spectrometer assay; assay type: tissue-based, Sus scrofa
Procedure, shortened: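 Porcine brain tubulin (Shelanski isolation) in 0.1 M MES, 1.5 mM GTP, 1 mM EGTA, 1 mM β-ME, 1 mM MgCl2, pH 6.7, diluted to 1.5 mg/mL; ligand or DMSO 30 min at 20 °C, 10 min on ice. Assembly by 450 nm turbidity on 4→37 °C shift, plateau minus baseline vs no-ligand control (100%); IC50 from mono-exponential fit of ligand:tubulin ratio, three independent experiments.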

[3] = Drug metabolism in rat liver microsomes assessed as hydroxylated metabolite formation measured after 96 hrs by ESI-HRMS assay; assay type: ADME, Microsome
Procedure, shortened: (§2)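 Compound at 100 μM final incubated at 37 °C with rat or human liver microsomes (1 mg/mL protein, 10 mM buffer pH 7.4) plus NADPH-generating system (0.6 mM NADPNa4, 6.4 mM glucose-6-phosphate, 2 U/mL G6PDH). After 96 h, ethyl acetate extraction and HPLC-MS/MS (positive ESI, m/z 150–450, collision-induced dissociation) to identify metabolites.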

[4] = Metabolic stability in rat liver microsomes assessed as half life measured after 96 hrs by HPLC-MS/MS analysis; assay type: ADME, Microsome
Procedure, shortened: (§3)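 Compound (100 μM final) incubated at 37 °C with rat or human liver microsomes (1 mg/mL protein, pH 7.4) and NADPH-generating system; triplicate aliquots at 0–144 h quenched with isoCA-4 internal standard and ethyl acetate, quantified by HPLC-MS/MS against calibration curves.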

[5] = Metabolic stability in human liver microsomes assessed as half life measured after 96 hrs by HPLC-MS/MS analysis; assay type: ADME, Microsome; procedure, shortened: as §3
[6] = Drug metabolism in human liver microsomes assessed as hydroxylated metabolite formation measured after 96 hrs by ESI-HRMS assay; assay type: ADME, Microsome; procedure, shortened: as §2
[7] = Drug metabolism in human liver microsomes assessed as O-demethylated metabolite formation measured after 96 hrs by ESI-HRMS assay; assay type: ADME, Microsome; procedure, shortened: as §1

SMILES | IC50 (HCT-116) | further results
Cc1cc(N(C)c2ccc3c(c2)cc2n3CC=CC2)c2ccccc2n1 | 5.2 nM | –
C=C(c1ccc2c(c1)cc1n2CC=CC1)c1cc(C)nc2ccccc12 | 25.7 nM | –
C=C(c1cc(OC)c(OC)c(OC)c1)c1ccc2c(c1)cc(CO)n2CC | 0.52 nM | Drug metabolism [1]: Metabolite_Detected; IC50 [2]: 2900 nM; Drug metabolism [3]: Metabolite_Detected; half-life [4]: 70 h; half-life [5]: 89 h; Drug metabolism [6]: Metabolite_Detected; Drug metabolism [7]: Metabolite_Detected
C=C(c1ccc2c(c1)cc(CO)n2C)c1cc(C)nc2ccccc12 | 1.25 nM | –
Cc1nc(N(C)c2ccc3c(c2)cc2n3CCOC2)c2ccccc2n1 | 10.4 nM | –
Cc1cc(N(C)c2ccc3c(c2)cc(CO)n3C)c2ccccc2n1 | 16.4 nM | –
COc1cc2nc(Cl)nc(N(C)c3ccc4c(c3)cc3n4CCOC3)c2cc1OC | 361 nM | –
C=C(c1ccc2c(c1)cc(CO)n2CC)c1cc(C)nc2ccccc12 | 1.47 nM | –
C=C(c1cc(OC)c(OC)c(OC)c1)c1ccc2c(c1)cc1n2CCOC1 | 23.5 nM | –
CN(c1ccc2c(c1)cc1n2CCOC1)c1cc(C#N)nc2ccccc12 | 2.8 nM | –
Cc1cc(N(C)c2ccc3c(c2)cc2ccccn23)c2ccccc2n1 | 78.4 nM | –
COCc1cc2cc(N(C)c3cc(OC)c(OC)c(OC)c3)ccc2n1C | 47.5 nM | –
C=C(c1cc(OC)c(OC)c(OC)c1)c1ccc2c(c1)cc1n2CC=CC1 | 970 nM | –
C=C(c1ccc2c(c1)cc1n2CCOC1)c1cc(C)nc2ccccc12 | 109 nM | –

— ChEMBL document CHEMBL5055628, “Anticancer properties of indole derivatives as IsoCombretastatin A-4 analogues” (Eur J Med Chem, 2021)
